# Assay results from publication PMC4603714 (Drug Design, Development and Therapy, 2015).
# Like-named read-outs stand apart in the source and are kept apart here.
# Experiments:
# HeLa cells = experiment: In vitro antiproliferative assay; format: cell-based; details: Homo sapiens, 48 h, read-out: HeLa IC50
# How it was run: (§1)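 Cells kept in RPMI-1640 with 10% FBS at 37°C, 5% CO2. Passaged into plates the day before dosing and grown at least 4 h before test compound was added. Exposure was 48 h, then 0.5% MTT for 4 h. Formazan was dissolved in DMSO for 15 min and absorbance read at 570 nm. Inhibition was taken relative to control wells, and IC50 was obtained by regression of concentration versus inhibition ratio.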
# U937 cells = experiment: In vitro antiproliferative assay; format: cell-based; details: Homo sapiens, U-937, 48 h, read-out: U937 IC50
# How it was run: as §1
# U937 xenograft = experiment: In vivo antitumor assay in U937 xenograft model; set-up: species or system male athymic nude mice (BALB/c-nu)
# How it was run: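 U937 cells were injected subcutaneously into the right flank of male BALB/c-nu mice aged 5–6 weeks. After about 10 days, at roughly 100 mm3, mice were randomized six per group. Dosing was oral, 100 mg/kg daily for 12 days, with controls given an equal volume of PBS. Calipers were used every 3 days, V = ab2/2, and RTV = Vt/V0. Body weight was tracked. Tumors were weighed and organs inspected at necropsy. Analysis used a two-tailed t-test, P<0.05.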
# [1] = tested on: HDAC (HeLa cell nuclear extract); experiment: In vitro HDAC inhibition fluorescence assay; format: biochemical, human; details: read-out: HeLa cell nuclear extract IC50, substrate Boc-Lys(acetyl)-AMC, mean of three experiments
# How it was run: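 HeLa nuclear extract preincubated with test compound at several concentrations, 10 min at 37°C. Boc-Lys(acetyl)-AMC then added and incubated 30 min at 37°C. Reaction stopped with developer containing trypsin and trichostatin A. Fluorescence read 20 min later (ex 390/em 460 nm). Inhibition calculated relative to control wells. IC50 obtained by regression of concentration against inhibition ratio.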
# KG-1 cells = experiment: In vitro antiproliferative assay; format: cell-based; details: Homo sapiens, KG-1, 48 h, read-out: KG-1 IC50
# How it was run: as §1
# H7402 cells = experiment: In vitro antiproliferative assay; format: cell-based; details: Homo sapiens, H7402, 48 h, read-out: H7402 IC50
# How it was run: as §1
# U266 cells = experiment: In vitro antiproliferative assay; format: cell-based; details: Homo sapiens, U-266, 48 h, read-out: U266 IC50
# How it was run: as §1
# HCT116 cells = experiment: In vitro antiproliferative assay; format: cell-based; details: Homo sapiens, HCT-116, 48 h, read-out: HCT116 IC50
# How it was run: as §1
# [2] = tested on: HDAC (HeLa cell nuclear extract); details: read-out: HeLa cell nuclear extract IC50; HDAC inhibition; ref Zhang et al.[8]; cited from earlier work
# [3] = U937 xenograft mice, 100 mg/kg once a day orally for 12 days
SMILES,IC50 (U937 cells),IC50 [1],other results
"COc1cccc(CN[C@H](C(=O)Nc2ccc(C(=O)NO)cc2)c2ccccc2)c1 [Compound 9d, (S)-N-Hydroxy-4-(2-((3-methoxybenzyl)amino)-2-phenylacetamido)benzamide]",530 nM,70 nM,"IC50 (HeLa cells): 5400 nM; Relative increment ratio (T/C) (U937 xenograft; U937 xenograft in nude mice, 100 mg/kg once a day orally for 12 days): 43%; Body weight loss (U937 xenograft; [3]): no significant body weight loss; Toxic signs in macroscopic analysis of liver and spleen (U937 xenograft; [3]): no evident toxic signs; Oral antitumor activity (U937 xenograft; U937 xenograft, 100 mg/kg po, tumor growth curve and final tumor tissue size): comparable with SAHA; IC50 (KG-1 cells): 900 nM; IC50 (H7402 cells): 3500 nM; IC50 (U266 cells): 980 nM; IC50 (HCT116 cells): 1300 nM"
"O=C(Nc1ccccc1Cl)N[C@H](C(=O)Nc1ccc(C(=O)NO)cc1)c1ccccc1 [Compound 7c, (S)-4-(2-(3-(2-Chlorophenyl)ureido)-2-phenylacetamido)-N-hydroxybenzamide]",4400 nM,2.3 nM,
"Cc1ccc(NC(=O)N[C@H](C(=O)Nc2ccc(C(=O)NO)cc2)c2ccccc2)cc1 [Compound 7g, (S)-N-Hydroxy-4-(2-phenyl-2-(3-(p-tolyl)ureido)acetamido)benzamide]",3100 nM,2.7 nM,
"CCc1cccc(CC)c1NC(=O)N[C@H](C(=O)Nc1ccc(C(=O)NO)cc1)c1ccccc1 [Compound 7j, (S)-4-(2-(3-(2,6-Diethylphenyl)ureido)-2-phenylacetamido)-N-hydroxybenzamide]",,178 nM,
"O=C(Nc1cccc(Cl)c1)N[C@H](C(=O)Nc1ccc(C(=O)NO)cc1)c1ccccc1 [Compound 7b, (S)-4-(2-(3-(3-Chlorophenyl)ureido)-2-phenylacetamido)-N-hydroxybenzamide]",2900 nM,12.6 nM,
"COc1cccc(NC(=O)N[C@H](C(=O)Nc2ccc(C(=O)NO)cc2)c2ccccc2)c1 [Compound 7a, (S)-N-Hydroxy-4-(2-(3-(3-methoxyphenyl)ureido)-2-phenylacetamido)benzamide]",6100 nM,13.3 nM,
"Cc1cc(C)cc(NC(=O)N[C@H](C(=O)Nc2ccc(C(=O)NO)cc2)c2ccccc2)c1 [Compound 7i, (S)-4-(2-(3-(3,5-Dimethylphenyl)ureido)-2-phenylacetamido)-N-hydroxybenzamide]",5700 nM,15 nM,
"O=C(Nc1ccccc1Br)N[C@H](C(=O)Nc1ccc(C(=O)NO)cc1)c1ccccc1 [Compound 7e, (S)-4-(2-(3-(2-Bromophenyl)ureido)-2-phenylacetamido)-N-hydroxybenzamide]",2000 nM,4.1 nM,
"O=C(NO)c1ccc(NC(=O)[C@@H](NC(=O)c2cnccn2)c2ccccc2)cc1 [Compound 8e, (S)-N-(2-((4-(Hydroxycarbamoyl)phenyl)amino)-2-oxo-1-phenylethyl)pyrazine-2-carboxamide]",,353 nM,
"O=C(Nc1ccc(Cl)cc1Cl)N[C@H](C(=O)Nc1ccc(C(=O)NO)cc1)c1ccccc1 [Compound 7h, (S)-4-(2-(3-(2,4-Dichlorophenyl)ureido)-2-phenylacetamido)-N-hydroxybenzamide]",5100 nM,1.2 nM,
"O=C(Nc1cccc2ccccc12)N[C@H](C(=O)Nc1ccc(C(=O)NO)cc1)c1ccccc1 [Compound 7k, (S)-N-Hydroxy-4-(2-(3-(naphthalen-1-yl)ureido)-2-phenylacetamido)benzamide]",,124 nM,
"Cc1ccccc1NC(=O)N[C@H](C(=O)Nc1ccc(C(=O)NO)cc1)c1ccccc1 [Compound 7f, (S)-N-Hydroxy-4-(2-phenyl-2-(3-(o-tolyl)ureido)acetamido)benzamide]",,6.3 nM,
"O=C(NO)c1ccc(NC(=O)[C@@H](NC(=O)c2cc3ccccc3[nH]2)c2ccccc2)cc1 [Compound 8d, (S)-N-(2-((4-(Hydroxycarbamoyl)phenyl)amino)-2-oxo-1-phenylethyl)-1H-indole-2-carboxamide]",8900 nM,53 nM,
"O=C(NO)c1ccc(NC(=O)[C@@H](NC(=O)c2ccc3nccnc3c2)c2ccccc2)cc1 [Compound 8b, (S)-N-(2-((4-(Hydroxycarbamoyl)phenyl)amino)-2-oxo-1-phenylethyl)quinoxaline-6-carboxamide]",10500 nM,163 nM,
"O=C(CCCCCCC(=O)Nc1ccccc1)NO [SAHA, suberoylanilide hydroxamic acid]",,,IC50 [2]: 146 nM
"O=C(NO)c1ccc(NC(=O)[C@@H](NC(=O)c2ccc3cc[nH]c3c2)c2ccccc2)cc1 [Compound 8c, (S)-N-(2-((4-(Hydroxycarbamoyl)phenyl)amino)-2-oxo-1-phenylethyl)-1H-indole-6-carboxamide]",9800 nM,107 nM,
"O=C(Nc1ccccc1F)N[C@H](C(=O)Nc1ccc(C(=O)NO)cc1)c1ccccc1 [Compound 7d, (S)-4-(2-(3-(2-Fluorophenyl)ureido)-2-phenylacetamido)-N-hydroxybenzamide]",,76.1 nM,
"O=C(NO)c1ccc(NC(=O)[C@@H](NC(=O)c2ccc3ncccc3c2)c2ccccc2)cc1 [Compound 8a, (S)-N-(2-((4-(Hydroxycarbamoyl)phenyl)amino)-2-oxo-1-phenylethyl)quinoline-6-carboxamide]",10500 nM,168 nM,

# Further lines, with some results ahead:
IC50 (U937 cells),IC50 [1],SMILES,other results
950 nM,13.8 nM,"O=C(NO)c1ccc(NC(=O)[C@@H](NCc2ccc(Cl)cc2)c2ccccc2)cc1 [Compound 9e, (S)-4-(2-((4-Chlorobenzyl)amino)-2-phenylacetamido)-N-hydroxybenzamide]",IC50 (HeLa cells): 15600 nM; IC50 (KG-1 cells): 2000 nM; IC50 (H7402 cells): 9600 nM; IC50 (U266 cells): 3000 nM; IC50 (HCT116 cells): 3000 nM
,91.7 nM,"O=C(/C=C/c1ccc(NC(=O)[C@@H](NC(=O)Nc2ccccc2Br)c2ccccc2)cc1)NO [Compound 16c, (S, E)-3-(4-(2-(3-(2-Bromophenyl)ureido)-2-phenylacetamido)phenyl)-N-hydroxyacrylamide]",
2000 nM,72 nM,"COc1cc(CN[C@H](C(=O)Nc2ccc(C(=O)NO)cc2)c2ccccc2)ccc1O [Compound 9g, (S)-N-Hydroxy-4-(2-((4-hydroxy-3-methoxybenzyl)amino)-2-phenylacetamido)benzamide]",IC50 (HeLa cells): 200 nM; IC50 (KG-1 cells): 5600 nM; IC50 (H7402 cells): 200 nM; IC50 (U266 cells): 4300 nM; IC50 (HCT116 cells): 6200 nM
,811 nM,"Cc1ccccc1NC(=O)N[C@H](C(=O)Nc1ccc(/C=C/C(=O)NO)cc1)c1ccccc1 [Compound 16d, (S, E)-N-Hydroxy-3-(4-(2-phenyl-2-(3-(o-tolyl)ureido)acetamido)phenyl)acrylamide]",
1100 nM,56.1 nM,"O=C(NO)c1ccc(NC(=O)[C@@H](NCc2ccccc2Cl)c2ccccc2)cc1 [Compound 9b, (S)-4-(2-((2-Chlorobenzyl)amino)-2-phenylacetamido)-N-hydroxybenzamide]",IC50 (HeLa cells): 6000 nM; IC50 (KG-1 cells): 3400 nM; IC50 (H7402 cells): 4200 nM; IC50 (U266 cells): 2400 nM; IC50 (HCT116 cells): 5500 nM
,128 nM,"O=C(/C=C/c1ccc(NC(=O)[C@@H](NC(=O)Nc2ccccc2Cl)c2ccccc2)cc1)NO [Compound 16a, (S, E)-3-(4-(2-(3-(2-Chlorophenyl)ureido)-2-phenylacetamido)phenyl)-N-hydroxyacrylamide]",
840 nM,12.8 nM,"O=C(NO)c1ccc(NC(=O)[C@@H](NCc2ccccc2Br)c2ccccc2)cc1 [Compound 9c, (S)-4-(2-((2-Bromobenzyl)amino)-2-phenylacetamido)-N-hydroxybenzamide]",IC50 (HeLa cells): 15000 nM; IC50 (KG-1 cells): 1500 nM; IC50 (H7402 cells): 7100 nM; IC50 (U266 cells): 2100 nM; IC50 (HCT116 cells): 2300 nM
980 nM,50.3 nM,"O=C(NO)c1ccc(NC(=O)[C@@H](NCc2ccc(O)cc2)c2ccccc2)cc1 [Compound 9f, (S)-N-Hydroxy-4-(2-((4-hydroxybenzyl)amino)-2-phenylacetamido)benzamide]",IC50 (HeLa cells): 6800 nM; IC50 (KG-1 cells): 2500 nM; IC50 (H7402 cells): 12400 nM; IC50 (U266 cells): 3300 nM; IC50 (HCT116 cells): 3000 nM
,215 nM,"O=C(/C=C/c1ccc(NC(=O)[C@@H](NC(=O)Nc2ccccc2F)c2ccccc2)cc1)NO [Compound 16b, (S, E)-3-(4-(2-(3-(2-Fluorophenyl)ureido)-2-phenylacetamido)phenyl)-N-hydroxyacrylamide]",
750 nM,105 nM,"COc1ccccc1CN[C@H](C(=O)Nc1ccc(C(=O)NO)cc1)c1ccccc1 [Compound 9a, (S)-N-Hydroxy-4-(2-((2-methoxybenzyl)amino)-2-phenylacetamido)benzamide]",IC50 (HeLa cells): 8000 nM; IC50 (KG-1 cells): 1100 nM; IC50 (H7402 cells): 4100 nM; IC50 (U266 cells): 1500 nM; IC50 (HCT116 cells): 1400 nM
